Assay results from different studies.
Cnr2: Cannabinoid receptor 2 (Cnr2, Mus musculus, UniProt P47936)
mreB: mreB (Escherichia coli, UniProt P0A9X4)
G protein-coupled receptor 88: G protein-coupled receptor 88 (Homo sapiens, UniProt Q9GZN0)
pol: pol (Feline immunodeficiency virus, UniProt P16088)
CTSL: Procathepsin L (CTSL, Homo sapiens, UniProt P07711)
HDAC4: Histone deacetylase 4 (HDAC4, Homo sapiens, UniProt P56524)

Structure (SMILES) | target | assay | test system | setting | measurement | result
CCOC(=O)c1c(NCc2ccc(SC)cc2)c2cccc(C)c2[nH]c1=O | Anoctamin-2 (ANO2, Homo sapiens, UniProt Q9NQ90) | ion flux, inhibitor | – | – | IC50 | 990 nM
CCOC(=O)C(CC)(CCCSCCOCCOCCOCCNC(=O)OC(C)(C)C)NC(=O)c1ccc(C2CC2)c(Cc2ccc(F)cc2)n1 (stereo not shown) | Cnr2 | cAMP, agonist | – | – | EC50 | 21 nM
CC(NCCCNC(=O)c1cc(Cl)c(Cl)s1)c1cc2cc(Br)ccc2[nH]1 (stereo not shown) | mreB | ATPase activity, inhibitor, absorbance | – | – | IC50 | 6000 nM
CCOC(=O)C(CC)(CCCSCCOCCOCCNc1ccc([N+](=O)[O-])c2nonc12)NC(=O)c1ccc(C2CC2)c(Cc2ccc(F)cc2)n1 (racemic) | Cnr2 | ligand displacement, radioligand | – | cell membranes | Ki | 73 nM
CC[C@H](C)COc1ccc([C@@H](CO)C(=O)N[C@H](C)c2ccccc2)cc1 | G protein-coupled receptor 88 | cAMP, agonist, TR-FRET | – | – | EC50 | 2000 nM
NC1CCCCc2c1[nH]c1cc(Cl)c(Cl)cc21 (stereo not shown) | mreB | ATPase activity, inhibitor, absorbance | – | – | IC50 | 29000 nM
Cc1nonc1Cn1nnc2c(N3CC[C@H](O)C3)nc(C(C)(C)C)nc21 | Cnr2 | ligand displacement, radioligand | – | cell membranes | Ki | 61 nM
N[C@@H](CCP(=O)(O)O)C(=O)O | Metabotropic glutamate receptor 7 (Grm7, Rattus norvegicus, UniProt P35400) | calcium signal, agonist | – | – | EC50 | 117000 nM
Cc1nc([C@@](C)(CC2CC2)NC(=O)c2cc(OCC(F)(F)F)c(C3CC3)cn2)no1 | Cnr2 | cAMP, agonist | – | – | EC50 | 3 nM
Cc1cc(/C=C/C#N)cc(C)c1Nc1ccnc(Nc2ccc(C#N)cc2)n1 | pol | enzyme activity, inhibitor | – | – | IC50 | 50.9 nM
O=P(O)(O)Oc1ccccc1OP(=O)(O)O | Signal transducer and activator of transcription 5B, SH2 (STAT5B, Homo sapiens, UniProt P51692) | ligand displacement, FP | – | – | IC50 | 1950 nM
CC[C@H](NC(=O)OCc1ccccc1)C(=O)N[C@H](C(=O)N[C@@H](Cc1ccccc1)C(=O)N(C)N(C#N)CCC(N)=O)C(C)(C)C | CTSL | enzyme activity, inhibitor | – | – | Ki | 123 nM
CC(C)C[C@H]1C(=O)N2CCC[C@H]2[C@]2(O)O[C@](NC(=O)[C@@H]3C=C4c5cccc6[nH]cc(c56)C[C@H]4N(C)C3)(C(C)C)C(=O)N12 | Solute carrier organic anion transporter family member 1B3 (SLCO1B3, Homo sapiens, UniProt Q9NPD5) | transporter uptake, inhibitor, fluorescence | CHO | 30 min, pH 7.4 | IC50 | 2200 nM
C[C@]12CC[C@@H]3c4ccc(O)cc4CC[C@H]3[C@@H]1CC[C@@H]2O | Protein disulfide-isomerase (P4HB, Homo sapiens, UniProt P07237) | binding, radioligand | – | – | Kd | 1500 nM
CCOC(=O)C(CC)(CCCSCCOCCOCCOCCOCCNC(=O)OC(C)(C)C)NC(=O)c1ccc(C2CC2)c(Cc2ccc(F)cc2)n1 (stereo not shown) | Cnr2 | cAMP, agonist | – | – | EC50 | 31 nM
O=[As](O)(O)c1ccc(Cc2ccc([As](=O)(O)O)cc2)cc1 | Autotaxin (ENPP2, Homo sapiens, UniProt Q13822) | enzyme activity, inhibitor, absorbance | – | – | Ki | 47.5 nM
Cc1ccnc2c1NC(=O)c1cccnc1N2C1CC1 | pol | enzyme activity, inhibitor | – | – | IC50 | 1400 nM
O=C(/C=C/c1cccc(S(=O)(=O)Nc2ccccc2)c1)NO | HDAC4 | cell-free assay | – | – | Kd | > 30200 nM
CC(C)C[C@H](NC(=O)[C@H]1O[C@@H]1C(=O)O)C(=O)NCCCCN=C(N)N | CTSL | enzyme activity, inhibitor | – | – | IC50 | 0.238 nM
CC(N)c1cc2cc(Br)ccc2[nH]1 (stereo not shown) | mreB | ATPase activity, inhibitor, absorbance | – | – | IC50 | 120000 nM
CCOC(=O)[C@](CC)(CCC[S+]([O-])CCOCCOCCNC(=O)OC(C)(C)C)NC(=O)c1ccc(C2CC2)c(Cc2ccc(F)cc2)n1 (stereo partly shown) | Cnr2 | cAMP, agonist | – | – | EC50 | 65 nM
CCCc1ccc(-c2ccc([C@@H](CO)C(=O)N[C@H](C)c3ccccc3)cc2)cc1 | G protein-coupled receptor 88 | cAMP, agonist, TR-FRET | – | – | EC50 | 138 nM
NC(=O)[C@@H]1CC(F)(F)CN1C(=O)c1ccc(N2CC(F)(F)C2)c(OCC2CC2)n1 | Cnr2 | ligand displacement, radioligand | – | cell membranes | Ki | 189 nM
CCCCCCC(C)(C)c1ccc([C@@H]2C[C@H](O)CC[C@H]2CCCO)c(O)c1 | Cnr2 | cAMP, agonist | – | – | EC50 | 0.05 nM
CCCCNNC(=O)c1ccc(Br)cc1 | HDAC4 | enzyme activity, inhibitor, fluorescence | – | – | IC50 | > 100000 nM
